Laboratory results published in ChEMBL document CHEMBL1137499, “A new opioid designed multiple ligand derived from the micro opioid agonist endomorphin-2 and the delta opioid antagonist pharmacophore Dmt-Tic” (Bioorg Med Chem, 2007).
Numbered stars: 1 amine (or outer) side, 2 acyl side, 3 side chain; on linkers, the order of the positions; unused ones are H or OH. Square brackets hold non-standard residues; d marks the D form. Peptide text beside a SMILES is read from it. ξ: configuration not given here. Dmt = Cc1cc(O)cc(C)c1C[C@H](N)C(=O)O; Ethylenediamine = C(CN[*:2])N[*:1]; ξTic = O=C(O)C1Cc2ccccc2CN1

Tests used:
Rattus norvegicus [1] = species on record: Rattus norvegicus; assay: Selectivity for delta-opioid receptor over mu opiod receptor in Sprague-Dawley rat brain P2 synaptosome membrane; assay type: tissue-based
Mu-type opioid receptor [2] = target: Mu-type opioid receptor (Cavia porcellus, UniProt P97266); assay: Agonist activity at mu-opioid receptor in Hartley guinea pig ileum assessed as inhibition of electrically-stimulated muscle contraction; assay type: functional, tissue-based
Outline: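 Myenteric plexus longitudinal muscle strips (2-3 cm) from small intestine of male Hartley guinea pigs, held in organ baths of balanced salt solution, pH 7.5. Inhibition of electrically evoked contraction was measured. IC50 (nM) was read from dose-response curves, with dermorphin as internal standard. Values are means ± SE of five or six separate assays.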

[3] = target: Delta-type opioid receptor (Rattus norvegicus, UniProt P33533); assay: Displacement of [3H]deltorphin 2 from delta-opioid receptor in Sprague-Dawley rat brain P2 synaptosome membrane; assay type: tissue-based
Outline: (§1)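 Competition binding at equilibrium, 2.5 h at room temperature (23 °C), on rat brain P2 synaptosomes. Filters were soaked in 0.1% polyethylenimine and washed three times with ice-cold buffered BSA. Duplicate assays used 5-8 doses and 3-5 independent membrane preparations. Ki was derived by Cheng-Prusoff; means ± SE.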

Mu-type opioid receptor [4] = target: Mu-type opioid receptor (Rattus norvegicus, UniProt P33535); assay: Displacement of [3H]DAMGO from mu-opioid receptor in Sprague-Dawley rat brain P2 synaptosome membrane; assay type: tissue-based; outline: as §1
Rattus norvegicus [5] = species on record: Rattus norvegicus; assay: Selectivity for mu-opioid receptor over delta opiod receptor in Sprague-Dawley rat brain P2 synaptosome membrane; assay type: tissue-based

Chain of Mu-type opioid receptor (Rattus norvegicus, UniProt P33535) (P33535 whole entry): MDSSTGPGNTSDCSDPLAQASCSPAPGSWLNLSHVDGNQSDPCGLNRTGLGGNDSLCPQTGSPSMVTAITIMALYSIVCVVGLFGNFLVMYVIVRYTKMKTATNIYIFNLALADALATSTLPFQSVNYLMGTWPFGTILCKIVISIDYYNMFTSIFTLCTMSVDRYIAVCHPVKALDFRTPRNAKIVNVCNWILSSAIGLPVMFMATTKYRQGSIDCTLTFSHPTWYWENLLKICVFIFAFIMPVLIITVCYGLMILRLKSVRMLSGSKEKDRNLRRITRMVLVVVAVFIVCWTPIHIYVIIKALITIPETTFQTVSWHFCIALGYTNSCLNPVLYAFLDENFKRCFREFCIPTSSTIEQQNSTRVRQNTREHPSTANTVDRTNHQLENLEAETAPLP
Chain of Mu-type opioid receptor (Cavia porcellus, UniProt P97266) (P97266 whole entry): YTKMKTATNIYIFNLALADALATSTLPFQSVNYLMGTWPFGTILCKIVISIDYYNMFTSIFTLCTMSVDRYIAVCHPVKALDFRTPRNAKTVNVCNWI
Chain of Delta-type opioid receptor (P33533 whole entry): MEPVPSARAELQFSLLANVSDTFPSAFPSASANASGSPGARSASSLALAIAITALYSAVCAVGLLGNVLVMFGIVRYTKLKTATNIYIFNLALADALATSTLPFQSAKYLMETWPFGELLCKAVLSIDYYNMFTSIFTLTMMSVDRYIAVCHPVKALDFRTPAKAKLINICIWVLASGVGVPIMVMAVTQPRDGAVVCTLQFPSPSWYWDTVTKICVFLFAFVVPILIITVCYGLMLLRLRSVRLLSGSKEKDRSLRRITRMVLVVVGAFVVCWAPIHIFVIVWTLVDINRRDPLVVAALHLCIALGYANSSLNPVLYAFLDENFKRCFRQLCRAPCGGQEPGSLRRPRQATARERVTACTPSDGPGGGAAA

| SMILES | Ratio Ki (Rattus norvegicus [1]) | IC50 (Mu-type opioid receptor [2]) [nM] | Ki [3] [nM] | Ki (Mu-type opioid receptor [4]) [nM] | Ratio Ki (Rattus norvegicus [5]) |
| --- | --- | --- | --- | --- | --- |
| Cc1cc(O)cc(C)c1C[C@H](N)C(=O)N1Cc2ccccc2CC1C(=O)NCCN (stereo partly drawn) (H-[Dmt]-[ξTic]-Ethylenediamine) | 3.36 | 286 | 1.81 | 2.72 | – |
| Cc1cc(O)cc(C)c1C[C@H](N)C(=O)N1Cc2ccccc2C[C@H]1C(=O)NCCNC(=O)[C@H](Cc1ccccc1)NC(=O)[C@H](Cc1ccccc1)NC(=O)[C@@H]1CCCN1C(=O)[C@@H](N)Cc1ccc(O)cc1 | – | 25.1 | 1.45 | 1.03 | – |
| Cc1cc(O)cc(C)c1C[C@H](N)C(=O)N1Cc2ccccc2CC1C(=O)NCCNC(=O)[C@H](Cc1ccccc1)NC(=O)[C@H](Cc1ccccc1)NC(=O)[C@@H]1CCCN1C(=O)[C@@H](N)Cc1ccc(O)cc1 (stereo partly drawn) | – | – | – | – | 1.41 |
